Laboratory results published in ChEMBL document CHEMBL2203229, “Structure Activity Relationship Study of the Cleistriosides and Cleistetrosides for Antibacterial/Anticancer Activity” (ACS Med Chem Lett, 2012).
≈ marks a conversion by molar mass, not a printed value.

Tests used:
BT-549 = assay: Growth inhibition of human BT549 cells after 48 hrs by sulforhodamine B assay; type: functional; details: BT-549, 48 h
Method in brief: (§1)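 Cells in RPMI 1640 with 5% FBS, plated at 5,000–40,000/well and grown 24 h. Time-zero plates fixed with TCA. Five drug concentrations, 48 h at 37 °C, 5% CO₂. Fixation with TCA (10% final for adherent lines; 16% final for suspension lines), staining with 0.4% SRB, reading at 515 nm. GI50 is the concentration giving a 50% reduction in net protein increase relative to time zero.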

MCF7 = assay: Growth inhibition of human MCF7 cells after 48 hrs by sulforhodamine B assay; type: functional; details: MCF7, 48 h; method in brief: as §1
DU-145 = assay: Growth inhibition of human DU145 cells after 48 hrs by sulforhodamine B assay; type: functional; details: DU-145, 48 h; method in brief: as §1
PC-3 = assay: Growth inhibition of human PC3 cells after 48 hrs by sulforhodamine B assay; type: functional; details: PC-3, 48 h; method in brief: as §1
CAKI-1 = assay: Growth inhibition of human CAKI-1 cells after 48 hrs by sulforhodamine B assay; type: functional; details: CAKI-1, 48 h; method in brief: as §1
A498 = assay: Growth inhibition of human A498 cells after 48 hrs by sulforhodamine B assay; type: functional; details: A498, 48 h; method in brief: as §1
[1] = Growth inhibition of human NCI-ADR-RES cells after 48 hrs by sulforhodamine B assay; type: functional; method in brief: as §1
OVCAR-3 = assay: Growth inhibition of human OVCAR3 cells after 48 hrs by sulforhodamine B assay; type: functional; details: OVCAR-3, 48 h; method in brief: as §1
SK-MEL-5 = assay: Growth inhibition of human SK-MEL-5 cells after 48 hrs by sulforhodamine B assay; type: functional; details: SK-MEL-5, 48 h; method in brief: as §1
MDA-MB-435 = assay: Growth inhibition of human MDA-MB-435 cells after 48 hrs by sulforhodamine B assay; type: functional; details: MDA-MB-435, 48 h; method in brief: as §1
SF-539 = assay: Growth inhibition of human SF539 cells after 48 hrs by sulforhodamine B assay; type: functional; details: SF-539, 48 h; method in brief: as §1
SNB-75 = assay: Growth inhibition of human SNB75 cells after 48 hrs by sulforhodamine B assay; type: functional; details: SNB-75, 48 h; method in brief: as §1
HCT-15 = assay: Growth inhibition of human HCT15 cells after 48 hrs by sulforhodamine B assay; type: functional; details: HCT-15, 48 h; method in brief: as §1
HT-29 = assay: Growth inhibition of human HT-29 cells after 48 hrs by sulforhodamine B assay; type: functional; details: HT-29, 48 h; method in brief: as §1
NCI-H460 [2] = assay: Growth inhibition of human NCI-H460 cells after 48 hrs by sulforhodamine B assay; type: functional; details: NCI-H460, 48 h; method in brief: as §1
A549 = assay: Growth inhibition of human A549 cells after 48 hrs by sulforhodamine B assay; type: functional; details: A549, 48 h; method in brief: as §1
SR = assay: Growth inhibition of human SR cells after 48 hrs by sulforhodamine B assay; type: functional; method in brief: as §1
RPMI-8226 = assay: Growth inhibition of human RPMI8226 cells after 48 hrs by sulforhodamine B assay; type: functional; details: RPMI-8226, 48 h; method in brief: as §1
NCI-H460 [3] = assay: Cytotoxicity against human NCI-H460 cells assessed as inhibition of cell viability by MTT assay; type: functional, cell-based
Method in brief: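 NCI-H460 cells in RPMI 1640 with 10% FBS and 2 mM glutamine at 37 °C, 5% CO₂. Seeded at 10,000 cells/well for 12 h, then dosed in 1% FBS medium (DMSO below 0.1% final). MTT (10 µL of 5 mg/mL) for 4 h, formazan dissolved in DMSO for 45 min, absorbance at 562 nm. Triplicate wells, at least three runs (N = 9).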

[4] = Antibacterial activity against Bacillus subtilis JH642 containing trpC2 pheA1 assessed as growth inhibition after 16 hrs by broth dilution method; type: functional, Bacillus subtilis subsp. subtilis str. JH642
Method in brief: (§2)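 Strains grown overnight in LB, diluted 10-fold, shaken at 37 °C for 45 min–1 h (~10⁸ CFU/mL), then diluted ~1000-fold to ~10⁵ CFU/mL. Broth dilution in LB: 20 mM DMSO stocks, 1:2 serial dilutions giving seven concentrations, inoculum added 1:1. OD600 read with shaking.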

Escherichia coli [5] = assay: Antibacterial activity against Escherichia coli K-12 BAS901 harboring genetically modified imp-4213, zab4292::Tn5 assessed as growth inhibition after 16 hrs by broth dilution method; type: functional; details: K-12 BAS901, 16 h
Method in brief: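 Kanamycin-resistant strain grown overnight in LB with kanamycin 50 µg/mL, diluted 10-fold, then shaken at 37 °C for 45 min–1 h (~10⁸ CFU/mL). Diluted ~1000-fold to 10⁵ CFU/mL in LB. DMSO stocks (20 mM) prepared as 4X working solutions in LB. Seven 1:2 serial dilutions mixed with equal-volume inoculum. OD600 read with shaking.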

Escherichia coli [6] = assay: Antibacterial activity against Escherichia coli K-12 MG1655 assessed as growth inhibition after 16 hrs by broth dilution method; type: functional; details: K-12 substr. MG1655, 16 h; method in brief: as §2

| SMILES | GI50 (BT-549) | GI50 (MCF7) | GI50 (DU-145) | GI50 (PC-3) | GI50 (CAKI-1) | GI50 (A498) | GI50 [1] | GI50 (OVCAR-3) | GI50 (SK-MEL-5) | GI50 (MDA-MB-435) | GI50 (SF-539) | GI50 (SNB-75) | GI50 (HCT-15) | GI50 (HT-29) | GI50 (NCI-H460 [2]) | GI50 (A549) | GI50 (SR) | GI50 (RPMI-8226) | IC50 (NCI-H460 [3]) | MIC [4] | further results |
| --- | --- | --- | --- | --- | --- | --- | --- | --- | --- | --- | --- | --- | --- | --- | --- | --- | --- | --- | --- | --- | --- |
| CCCCCCCCCCCCO[C@@H]1O[C@@H](C)[C@H](O[C@@H]2O[C@@H](C)[C@H](OC(C)=O)[C@@H](O[C@@H]3O[C@@H](C)[C@H](OC(C)=O)[C@@H](O[C@@H]4O[C@@H](C)[C@H](OC(C)=O)[C@@H](OC(C)=O)[C@H]4OC(C)=O)[C@H]3OC(C)=O)[C@H]2O)[C@@H](O)[C@H]1O | 1050 nM | 890 nM | 800 nM | 710 nM | 860 nM | 670 nM | 920 nM | 840 nM | 760 nM | 880 nM | 800 nM | 540 nM | 820 nM | 910 nM | 930 nM | 800 nM | 920 nM | 1040 nM | 16400 nM | > 64 µM | MIC (Escherichia coli [5]): > 64 µM; MIC (Escherichia coli [6]): > 64 µM |
| CCCCCCCCCCCCO[C@@H]1O[C@@H](C)[C@H](O[C@@H]2O[C@@H](C)[C@H](OC(C)=O)[C@@H](O[C@@H]3O[C@@H](C)[C@H](OC(C)=O)[C@@H](O[C@@H]4O[C@@H](C)[C@H](OC(C)=O)[C@@H](O)[C@H]4O)[C@H]3OC(C)=O)[C@H]2O)[C@@H](O)[C@H]1O | 8460 nM | 1740 nM | 7920 nM | 5300 nM | 8450 nM | 7570 nM | 9150 nM | 4840 nM | 1760 nM | 6000 nM | 4700 nM | 1360 nM | 7540 nM | 8020 nM | 7580 nM | 9470 nM | 1450 nM | 1860 nM | 9100 nM | 4 µM (≈ 3.76 µg/mL) | MIC (Escherichia coli [5]): > 64 µM; MIC (Escherichia coli [6]): > 64 µM |
| CCCCCCCCCCCCO[C@@H]1O[C@@H](C)[C@H](O[C@@H]2O[C@@H](C)[C@H](OC(C)=O)[C@@H](O[C@@H]3O[C@@H](C)[C@H](O)[C@@H](OC(C)=O)[C@H]3OC(C)=O)[C@H]2O)[C@@H](O)[C@H]1O | 4540 nM | 1620 nM | 2480 nM | 890 nM | 6570 nM | 5130 nM | 7920 nM | 1490 nM | 1230 nM | 1490 nM | 3100 nM | 900 nM | 7380 nM | 1210 nM | 1540 nM | 2080 nM | 1200 nM | 1000 nM | 12500 nM | 8 µM (≈ 6.01 µg/mL) | MIC (Escherichia coli [5]): 32 µM (≈ 24 µg/mL); MIC (Escherichia coli [6]): > 64 µM |
